According to ChEMBL document CHEMBL1933063, “Investigation of chalcones and benzochalcones as inhibitors of breast cancer resistance protein” (Bioorg Med Chem, 2012):

What was measured:
[1] = target: ATP-dependent translocase ABCB1 (Homo sapiens, UniProt P08183); test: Inhibition of MDR1 in human A2780adr cells assessed as calcein AM accumulation at 10 uM by fluorimetry; type: cell-based; conditions: a2780 adr
Method in brief: (§1)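 Calcein AM accumulation in A2780adr (P-gp) or 2008 MRP1 cells. Cells washed in Krebs-HEPES buffer, about 30,000 per well, preincubated 30 min with compound at 10 µM final. Calcein AM then added. Fluorescence (ex 485, em 520 nm) read every 60 s up to 90 min at 37 °C. Expressed as percent of vehicle control; n = 3.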

[2] = target: Multidrug resistance-associated protein 1 (Homo sapiens, UniProt P33527); test: Inhibition of MRP1 overexpressed in human 2008 MRP1 cells assessed as calcein AM accumulation at 10 uM by fluorimetry; type: cell-based; conditions: human, 2008, 10 µM; method in brief: as §1
Multidrug resistance-associated protein 1, sequence (P33527 whole entry): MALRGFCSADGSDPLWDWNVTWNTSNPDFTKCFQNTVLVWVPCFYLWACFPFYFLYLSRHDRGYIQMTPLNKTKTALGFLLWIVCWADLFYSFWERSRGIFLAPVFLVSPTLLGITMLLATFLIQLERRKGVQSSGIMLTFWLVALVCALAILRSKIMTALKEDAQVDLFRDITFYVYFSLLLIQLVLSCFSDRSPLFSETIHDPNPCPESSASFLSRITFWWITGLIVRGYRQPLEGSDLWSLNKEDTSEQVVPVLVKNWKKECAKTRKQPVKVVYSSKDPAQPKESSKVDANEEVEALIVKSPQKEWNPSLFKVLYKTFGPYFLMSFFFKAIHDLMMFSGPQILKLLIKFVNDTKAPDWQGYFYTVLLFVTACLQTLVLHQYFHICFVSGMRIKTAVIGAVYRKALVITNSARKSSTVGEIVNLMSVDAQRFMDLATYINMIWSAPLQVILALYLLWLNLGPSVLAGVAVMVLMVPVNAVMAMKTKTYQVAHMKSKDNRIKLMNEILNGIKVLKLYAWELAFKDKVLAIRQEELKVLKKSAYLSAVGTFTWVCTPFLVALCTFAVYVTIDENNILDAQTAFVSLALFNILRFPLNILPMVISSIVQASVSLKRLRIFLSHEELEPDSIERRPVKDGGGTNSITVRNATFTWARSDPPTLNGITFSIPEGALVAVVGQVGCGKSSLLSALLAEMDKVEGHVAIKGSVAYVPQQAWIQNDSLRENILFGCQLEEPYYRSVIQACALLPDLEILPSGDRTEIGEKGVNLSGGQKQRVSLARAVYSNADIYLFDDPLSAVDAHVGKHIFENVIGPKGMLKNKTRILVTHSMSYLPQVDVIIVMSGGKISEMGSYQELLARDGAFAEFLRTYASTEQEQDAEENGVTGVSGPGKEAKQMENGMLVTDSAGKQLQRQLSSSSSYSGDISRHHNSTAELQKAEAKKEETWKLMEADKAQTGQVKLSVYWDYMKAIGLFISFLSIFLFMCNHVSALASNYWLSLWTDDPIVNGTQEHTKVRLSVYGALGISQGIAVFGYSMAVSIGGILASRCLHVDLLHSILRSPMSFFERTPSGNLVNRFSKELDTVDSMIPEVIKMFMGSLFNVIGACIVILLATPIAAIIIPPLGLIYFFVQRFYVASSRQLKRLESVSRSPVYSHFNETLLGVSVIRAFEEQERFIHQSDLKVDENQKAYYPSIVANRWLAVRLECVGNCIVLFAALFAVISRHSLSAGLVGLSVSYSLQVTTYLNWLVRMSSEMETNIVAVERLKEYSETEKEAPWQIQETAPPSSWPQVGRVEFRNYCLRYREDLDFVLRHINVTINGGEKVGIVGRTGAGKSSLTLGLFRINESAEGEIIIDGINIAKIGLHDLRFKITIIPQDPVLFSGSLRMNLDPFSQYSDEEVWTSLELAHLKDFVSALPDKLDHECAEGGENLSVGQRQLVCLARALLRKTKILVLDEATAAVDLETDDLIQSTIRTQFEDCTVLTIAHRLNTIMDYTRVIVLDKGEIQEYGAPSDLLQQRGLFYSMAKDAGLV

[3] = target: T1, Broad substrate specificity ATP-binding cassette transporter ABCG2 (Homo sapiens, UniProt Q9UNQ0); test: Inhibition of BCRP in human MCF7/MX cells assessed as Hoechst 33342 accumulation preincubated for 30 mins by Fluorometry; type: cell-based
T1 sequence (Q9UNQ0 whole entry): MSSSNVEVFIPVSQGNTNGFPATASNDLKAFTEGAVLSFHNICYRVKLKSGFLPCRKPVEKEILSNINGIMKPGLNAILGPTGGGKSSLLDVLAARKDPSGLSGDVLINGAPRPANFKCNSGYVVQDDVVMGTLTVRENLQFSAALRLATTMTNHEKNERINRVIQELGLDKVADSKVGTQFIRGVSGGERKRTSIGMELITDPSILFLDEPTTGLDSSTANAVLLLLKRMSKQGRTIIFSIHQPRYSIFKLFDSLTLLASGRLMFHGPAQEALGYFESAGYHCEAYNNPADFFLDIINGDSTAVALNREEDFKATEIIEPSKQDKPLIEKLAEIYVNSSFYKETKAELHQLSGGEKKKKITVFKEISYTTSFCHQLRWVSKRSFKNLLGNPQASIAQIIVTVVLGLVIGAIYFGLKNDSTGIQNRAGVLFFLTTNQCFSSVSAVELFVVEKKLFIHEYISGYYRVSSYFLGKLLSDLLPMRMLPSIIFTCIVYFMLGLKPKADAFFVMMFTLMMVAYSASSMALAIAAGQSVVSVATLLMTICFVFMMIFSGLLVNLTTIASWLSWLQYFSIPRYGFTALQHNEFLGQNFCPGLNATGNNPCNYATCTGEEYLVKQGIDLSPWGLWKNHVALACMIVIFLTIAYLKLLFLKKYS
Method in brief: (§2)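 Cells washed three times in Krebs-HEPES buffer, about 20,000 per well, preincubated with test compound at varied concentrations for 30 min at 37 °C, 5% CO2. Hoechst 33342 then added (final 1 µM). Fluorescence (ex 355, em 460 nm) read every 60 s up to 120 min at 37 °C. KHB background subtracted, 100–109 min mean plotted, four-parameter logistic fit; ≥3 independent experiments.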

[4] = target: T1, Broad substrate specificity ATP-binding cassette transporter ABCG2; test: Inhibition of human BCRP expressed in MDCK2 cells assessed as Hoechst 33342 accumulation preincubated for 30 mins by fluorimetry; type: cell-based, MDCK-II; method in brief: as §2

ATP-dependent translocase ABCB1, sequence (P08183 whole entry): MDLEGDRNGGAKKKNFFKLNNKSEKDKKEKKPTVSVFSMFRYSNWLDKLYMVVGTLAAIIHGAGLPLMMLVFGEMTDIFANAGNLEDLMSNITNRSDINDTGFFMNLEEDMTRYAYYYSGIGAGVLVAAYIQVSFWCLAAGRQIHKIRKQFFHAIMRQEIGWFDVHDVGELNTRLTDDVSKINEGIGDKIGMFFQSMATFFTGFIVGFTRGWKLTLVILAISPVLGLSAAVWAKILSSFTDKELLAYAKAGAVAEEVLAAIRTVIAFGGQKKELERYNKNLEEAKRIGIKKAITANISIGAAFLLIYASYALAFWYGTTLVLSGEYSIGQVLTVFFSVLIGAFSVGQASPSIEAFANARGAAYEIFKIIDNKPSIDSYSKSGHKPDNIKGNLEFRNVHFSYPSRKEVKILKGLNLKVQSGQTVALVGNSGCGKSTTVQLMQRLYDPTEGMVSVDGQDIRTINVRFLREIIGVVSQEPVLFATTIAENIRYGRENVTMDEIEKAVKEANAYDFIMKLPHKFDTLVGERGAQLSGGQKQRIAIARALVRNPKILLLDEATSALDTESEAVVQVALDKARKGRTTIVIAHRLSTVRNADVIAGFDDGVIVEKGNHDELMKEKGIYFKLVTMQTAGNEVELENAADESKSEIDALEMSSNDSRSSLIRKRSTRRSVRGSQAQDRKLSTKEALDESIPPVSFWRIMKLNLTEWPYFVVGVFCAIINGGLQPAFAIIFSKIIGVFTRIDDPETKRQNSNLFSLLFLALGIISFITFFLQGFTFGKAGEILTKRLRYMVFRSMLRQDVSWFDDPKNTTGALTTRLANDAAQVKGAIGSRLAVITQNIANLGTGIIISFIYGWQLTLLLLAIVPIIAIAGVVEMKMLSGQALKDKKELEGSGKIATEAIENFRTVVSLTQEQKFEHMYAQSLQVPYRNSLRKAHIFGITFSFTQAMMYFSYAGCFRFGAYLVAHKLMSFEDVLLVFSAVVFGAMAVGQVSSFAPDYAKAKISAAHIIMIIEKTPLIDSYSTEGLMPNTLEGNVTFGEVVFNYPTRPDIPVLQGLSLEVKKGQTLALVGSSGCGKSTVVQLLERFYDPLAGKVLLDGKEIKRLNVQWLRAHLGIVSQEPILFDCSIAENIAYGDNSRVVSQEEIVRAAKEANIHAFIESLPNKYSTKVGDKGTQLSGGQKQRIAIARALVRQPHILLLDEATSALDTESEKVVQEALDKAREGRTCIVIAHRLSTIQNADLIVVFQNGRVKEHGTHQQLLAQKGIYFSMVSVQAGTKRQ

Row | Structure (SMILES) | inhibition (INH) [1] | inhibition (INH) [2] | IC50 ([3]; read-out: IC50) [µM] | IC50 ([4]; read-out: IC50) [µM] | IC50 ([3]; mcf7/mx) | IC50 ([4]; mdck-ii)
1 | COc1ccc(/C=C/C(=O)c2ccccc2O)cc1OC | Active | Not Active | 5.07 | 4.97 |  | 
2 | COc1ccc(C(=O)/C=C/c2ccc(OC)c(OC)c2)c(OC)c1 | Active | Not Active | 2.2 | 1.03 |  | 
3 | COc1ccc(/C=C/C(=O)c2ccc(O)cc2O)cc1OC | Active | Not Active | 0.93 | 0.85 |  | 
4 | COc1ccc(/C=C/C(=O)c2ccc(OC)c(OC)c2)cc1OC | Active | Not Active | 3.28 | 3.8 |  | 
5 | COc1ccc(/C=C/C(=O)c2ccc3ccccc3c2O)cc1OC | Active | Not Active | 2.5 | 1.95 |  | 
6 | O=C(/C=C/c1ccc(Cl)cc1)c1ccc2ccccc2c1O | Active | Not Active |  |  | Not Active | Not Active
7 | COc1ccc(C(=O)/C=C/c2ccccc2Cl)c(OC)c1 | Active | Not Active | 3.13 | 2.63 |  | 
8 | COc1ccc(C(=O)/C=C/c2ccccc2Cl)cc1OC | Active | Not Active | 11 | 7.8 |  | 
9 | COc1ccc(/C=C/C(=O)c2ccc(OC)cc2O)cc1 | Active | Not Active | 4.2 | 2.2 |  | 
10 | O=C(/C=C/c1ccccc1Cl)c1ccccc1 | Active | Not Active |  |  | Not Active | Not Active
11 | COc1cccc(/C=C/C(=O)c2ccc(OC)cc2O)c1 | Active | Not Active | 3.15 | 1.47 |  | 
12 | COc1ccc(/C=C/C(=O)c2ccccc2)cc1OC | Active | Not Active |  |  | Not Active | Not Active
13 | COc1ccc(C(=O)/C=C/c2ccccc2)c(O)c1 | Active | Not Active | 31 | 30.9 |  | 
14 | COc1ccc(C(=O)/C=C/c2ccc(Cl)cc2)c(O)c1 | Active | Not Active | 13.5 | 10.7 |  | 
15 | O=C(/C=C/c1ccccc1)c1c(O)ccc2ccccc12 | Active | Not Active | 2.77 | 2.58 |  | 
16 | O=C(/C=C/c1ccc(Cl)c(Cl)c1)c1c(O)ccc2ccccc12 | Active | Not Active | 8.78 | 7.26 |  | 
17 | O=C(/C=C/c1ccccc1Cl)c1ccc(O)cc1O | Active | Not Active | 3.21 | 3.28 |  | 
18 | COc1ccc(/C=C/C(=O)c2ccc(OC)c(OC)c2)cc1 | Active | Not Active | 2.19 | 1.16 |  | 
19 | O=C(/C=C/c1ccccc1)c1ccc2ccccc2c1O | Active | Not Active | 24.3 | 9.23 |  | 
20 | COc1ccc(C(=O)/C=C/c2ccc(Cl)c(Cl)c2)c(O)c1 | Active | Not Active |  |  | Not Active | Not Active

Row | Structure (SMILES) | inhibition (INH) [1] | inhibition (INH) [2] | IC50 ([3]; read-out: IC50) [µM] | IC50 ([4]; read-out: IC50) [µM] | IC50 ([3]; mcf7/mx) | IC50 ([4]; mdck-ii)
21 | COc1ccc(/C=C/C(=O)c2c(O)cc(OC)cc2OC)cc1 [FLAVOKAWAIN A] | Active | Not Active | 5.83 | 3 |  | 
22 | COc1cccc(/C=C/C(=O)c2ccc3ccccc3c2O)c1 | Active | Not Active | 11.9 | 5.68 |  | 
23 | COc1ccc(/C=C/C(=O)c2ccc(OC)cc2OC)cc1 [METOCHALCONE] | Active | Not Active | 2.34 | 1.91 |  | 
24 | COc1ccc(C(=O)/C=C/c2ccc(OC)c(OC)c2)c(O)c1 | Active | Not Active | 2.17 | 1.06 |  | 
25 | O=C(/C=C/c1ccc(Cl)cc1)c1ccc(O)cc1O | Active | Not Active | 6.07 | 6.37 |  | 
26 | COc1ccc(C(=O)/C=C/c2ccc(Cl)cc2)cc1OC | Active | Not Active | 2.72 | 1.73 |  | 
27 | O=C(/C=C/c1ccccc1Cl)c1ccc2ccccc2c1O | Active | Not Active |  |  | Not Active | Not Active
28 | O=C(/C=C/c1ccc(Cl)cc1)c1c(O)ccc2ccccc12 | Active | Not Active |  |  | Not Active | Not Active
29 | O=C(/C=C/c1ccccc1)c1ccc(O)cc1O [2',4'-DIHYDROXYCHALCONE] | Active | Not Active |  |  | Not Active | Not Active
30 | O=C(/C=C/c1ccccc1)c1ccccc1O [2'-HYDROXYCHALCONE] | Active | Not Active |  |  | Not Active | Not Active
31 | O=C(/C=C/c1ccc(Cl)c(Cl)c1)c1ccc2ccccc2c1O | Active | Not Active | 26.1 | 22.4 |  | 
32 | COc1cccc(/C=C/C(=O)c2ccc(O)cc2O)c1 | Active | Not Active | 2.8 | 1.94 |  | 
33 | COc1ccc(/C=C/C(=O)c2ccc3ccccc3c2O)cc1 | Active | Not Active | 16.9 | 9.83 |  | 
34 | COc1ccc(/C=C/C(=O)c2ccc(O)cc2O)cc1 | Active | Not Active | 33.3 | 12 |  | 
35 | COc1ccc(/C=C/C(=O)c2c(O)ccc3ccccc23)cc1 | Active | Not Active | 3.81 | 2.89 |  | 
36 | COc1ccc(C(=O)/C=C/c2ccccc2Cl)c(O)c1 | Active | Not Active | 6.85 | 3.32 |  | 
37 | COc1ccc(/C=C/C(=O)c2ccccc2O)cc1 | Active | Not Active |  |  | Not Active | Not Active
38 | COc1ccc(C(=O)/C=C/c2ccc(Cl)cc2)c(OC)c1 | Active | Not Active | 3.09 | 1.13 |  | 
39 | COc1cccc(/C=C/C(=O)c2c(O)ccc3ccccc23)c1 | Active | Not Active | 1.93 | 1.93 |  | 
40 | O=C(/C=C/c1ccccc1Cl)c1c(O)ccc2ccccc12 | Active | Not Active | 5.21 | 5.58 |  | 
